Active and inactive are the calls of the source. No cut-off for these calls is given here.
Experiments:
Rattus norvegicus [1] = assay: Dose that inhibits paw swelling by 25% compared with control in carrgeenin rat paw edema assay; format: functional
In short: (§1)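 Rats given glycerides or indomethacin orally 2 h before subplantar injection of 0.1 mL 1.5% carrageenin solution.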

Rattus norvegicus [2] = assay: Percent changes of hind paw edema and severity scores compared to control animals at 1.4 micro mol/kg/day; format: functional
In short: (§2)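 Adjuvant arthritis in rats: mycobacterial adjuvant injected subcutaneously into the tail; on day 14 animals with definite disease were selected and dosed daily on days 14-25. Hind paw swelling and severity scores (four paws scored) were expressed as % change vs diseased controls. Body weight gain was assessed over days 1-25; + marks significant gain.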

Rattus norvegicus [3] = assay: Percent changes of hind paw edema and severity scores compared to control animals at 11.0 micro mol/kg/day; format: functional; in short: as §2
Rattus norvegicus [4] = assay: Percent changes of hind paw edema and severity scores compared to control animals at 2.8 micro mol/kg/day; format: functional; in short: as §2
Rattus norvegicus [5] = assay: Percent changes of hind paw edema and severity scores compared to control animals at 5.6 micro mol/kg/day; format: functional; in short: as §2
Rattus norvegicus [6] = assay: Gain in the body weight of rat was measured at 11.0 micro mol/kg/day. (+ means significant body weight); format: functional, organism-based; in short: as §2
Rattus norvegicus [7] = assay: Gain in the body weight of rat was measured at 5.6 micro mol/kg/day. (+ means significant body weight); format: functional, organism-based; in short: as §2
Rattus norvegicus [8] = species: Rattus norvegicus; assay: Dose which produced lesions in 50% of the treated animals; format: functional
In short: (§3)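 Stomachs of rats from the oral carrageenin paw edema study (dosed 2 h before carrageenin) examined for gastric lesions by the Brodie and Hansen method. UD50 is the dose producing lesions in 50% of treated animals.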

Rattus norvegicus [9] = assay: inhibition of swelling in rat paw edema was measured at a dose of 1.4 micro mol/kg/day for days 14-25; format: functional
In short: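 Rat adjuvant arthritis: adjuvant injected subcutaneously into the tail; after 14 days, only rats with definite disease were treated, with daily doses on days 14-25. Hind paw swelling was expressed as percent change versus diseased controls. Severity was scored on four paws, and body weight gain was followed over days 1-25.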

Rattus norvegicus [10] = assay: inhibition of swelling in rat paw edema was measured at a dose of 11.0 micro mol/kg/day for days 14-25; format: functional; in short: as §2
Rattus norvegicus [11] = assay: inhibition of swelling in rat paw edema was measured at a dose of 2.8 micro mol/kg/day for days 14-25; format: functional; in short: as §2
Rattus norvegicus [12] = assay: inhibition of swelling in rat paw edema was measured at a dose of 5.6 micro mol/kg/day for days 14-25; format: functional; in short: as §2
[13] = Ratio of UD50 to that of ED25; conditions: read-out: Therapeutic ratio
Rattus norvegicus [14] = assay: Percent changes of hind paw edema and severity scores compared to control animals at 0.8 micro mol/kg/day; format: functional; in short: as §2
Rattus norvegicus [15] = assay: Percent changes of hind paw edema and severity scores compared to control animals at 1.6 micro mol/kg/day; format: functional; in short: as §2
Rattus norvegicus [16] = assay: Percent changes of hind paw edema and severity scores compared to control animals at 14.0 micro mol/kg/day; format: functional; in short: as §2
Rattus norvegicus [17] = assay: Gain in the body weight of rat was measured at 14.0 micro mol/kg/day. (+ means significant body weight); format: functional, organism-based; in short: as §2
Rattus norvegicus [18] = assay: Gain in the body weight of rat was measured at 3.3 micro mol/kg/day. (+ means significant body weight); format: functional, organism-based; in short: as §2
Rattus norvegicus [19] = assay: inhibition of swelling in rat paw edema was measured at a dose of 1.6 micro mol/kg/day for days 14-25; format: functional; in short: as §2
Rattus norvegicus [20] = assay: inhibition of swelling in rat paw edema was measured at a dose of 0.8 micro mol/kg/day for days 14-25; format: functional; in short: as §2
Rattus norvegicus [21] = assay: inhibition of swelling in rat paw edema was measured at a dose of 14.0 micro mol/kg/day for days 14-25; format: functional; in short: as §2
Rattus norvegicus [22] = assay: Percent changes of hind paw edema and severity scores compared to control animals at 3.3 micro mol/kg/day; format: functional; in short: as §2
Rattus norvegicus [23] = assay: inhibition of swelling in rat adjuvant-induced arthritis was measured at a dose of 3.3 micro mol/kg/day for days 14-25
Rattus norvegicus [24] = assay: Dose that inhibits paw swelling by 25% compared with control in carrgeenin rat paw edema assay; i = inactive at 26 uM/Kg; format: functional, organism-based; in short: as §1
Rattus norvegicus [25] = assay: Percent changes of hind paw edema and severity scores compared to control animals at 0.7 micro mol/kg/day; format: functional; in short: as §2
Rattus norvegicus [26] = assay: Percent changes of hind paw edema and severity scores compared to control animals at 7.0 micro mol/kg/day; format: functional; in short: as §2
Rattus norvegicus [27] = assay: Gain in the body weight of rat was measured at 2.8 micro mol/kg/day. (+ means significant body weight); format: functional, organism-based; in short: as §2
Rattus norvegicus [28] = assay: inhibition of swelling in rat paw edema was measured at a dose of 7.0 micro mol/kg/day for days 14-25; format: functional; in short: as §2
Rattus norvegicus [29] = assay: inhibition of swelling in rat paw edema was measured at a dose of 0.7 micro mol/kg/day for days 14-25; format: functional; in short: as §2
Rattus norvegicus [30] = assay: Gain in the body weight of rat was measured at 7.0 micro mol/kg/day. (+ means significant body weight); format: functional, organism-based; in short: as §2
Rattus norvegicus [31] = species: Rattus norvegicus; assay: compound was measured as dose which produces lesions in the treated animals.; format: functional; in short: as §3
[32] = Ratio of UD50 to that of ED25; format: ADME; conditions: read-out: Therapeutic ratio
In short: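 Therapeutic index calculated as UD50 (dose causing gastric lesions in 50% of rats) divided by ED25 (dose inhibiting carrageenin paw edema by 25%), both from the same oral rat study.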

Rattus norvegicus [33] = assay: Dose that inhibits paw swelling by 25% compared with control in carrgeenin rat paw edema assay; i = inactive at 18 umol/kg; format: functional, organism-based; in short: as §1

COc1ccc2c(c1)c(CC(=O)OCC(CO)OC(=O)Cc1c(C)n(C(=O)c3ccc(Cl)cc3)c3ccc(OC)cc13)c(C)n2C(=O)c1ccc(Cl)cc1 (centres undefined)
ED25 (Rattus norvegicus [1]): 31 µM/kg

CCCCCCCCCCCC(=O)OCC(COC(=O)CCCCCCCCCCC)OC(=O)Cc1c(C)n(C(=O)c2ccc(Cl)cc2)c2ccc(OC)cc12
Change (Rattus norvegicus [2]): 30% | Change (Rattus norvegicus [3]): 74% | Change (Rattus norvegicus [4]): 41% | Change (Rattus norvegicus [5]): 53% | Change (Rattus norvegicus [6]): significant body weight | Change (Rattus norvegicus [7]): significant body weight | ED25 (Rattus norvegicus [1]): 13 µM/kg | UD50 (Rattus norvegicus [8]): 78 µM/kg | Inhibition (Rattus norvegicus [9]): 30% | Inhibition (Rattus norvegicus [10]): 73% | Inhibition (Rattus norvegicus [11]): 70% | Inhibition (Rattus norvegicus [12]): 63% | selectivity ratio [13]: 6

CCCCCCCC(=O)OCC(COC(=O)CCCCCCC)OC(=O)Cc1c(C)n(C(=O)c2ccc(Cl)cc2)c2ccc(OC)cc12
ED25 (Rattus norvegicus [1]): 12 µM/kg

CCCCCCCCCCCCCCCC(=O)OCC(COC(=O)CCCCCCCCCCCCCCC)OC(=O)Cc1c(C)n(C(=O)c2ccc(Cl)cc2)c2ccc(OC)cc12
ED25 (Rattus norvegicus [1]): 23 µM/kg

CCCC(=O)OCC(COC(=O)CCC)OC(=O)Cc1c(C)n(C(=O)c2ccc(Cl)cc2)c2ccc(OC)cc12
ED25 (Rattus norvegicus [1]): 22 µM/kg

CCCCCCCCCC(=O)OCC(COC(=O)CCCCCCCCC)OC(=O)Cc1c(C)n(C(=O)c2ccc(Cl)cc2)c2ccc(OC)cc12
ED25 (Rattus norvegicus [1]): 18 µM/kg

COc1ccc2c(c1)c(CC(=O)OCC(O)CO)c(C)n2C(=O)c1ccc(Cl)cc1 (centres undefined)
Change (Rattus norvegicus [14]): 31% | Change (Rattus norvegicus [15]): 42% | Change (Rattus norvegicus [16]): 53% | Change (Rattus norvegicus [17]): significant body weight | Change (Rattus norvegicus [18]): significant body weight | ED25 (Rattus norvegicus [1]): 5 µM/kg | Inhibition (Rattus norvegicus [19]): 67% | Inhibition (Rattus norvegicus [20]): 57% | Inhibition (Rattus norvegicus [21]): 76% | Change (Rattus norvegicus [22]): 55% | Inhibition (Rattus norvegicus [23]): 73%

COc1ccc2c(c1)c(CC(=O)OC(CO)CO)c(C)n2C(=O)c1ccc(Cl)cc1
ED25 (Rattus norvegicus [1]): 21 µM/kg

COc1ccc2c(c1)c(CC(=O)OCC(O)COC(=O)Cc1c(C)n(C(=O)c3ccc(Cl)cc3)c3ccc(OC)cc13)c(C)n2C(=O)c1ccc(Cl)cc1
ED25 (Rattus norvegicus [24]): inactive

CCCCCCCCCCCCCCCCCCCC(=O)OCC(COC(=O)CCCCCCCCCCCCCCCCCCC)OC(=O)Cc1c(C)n(C(=O)c2ccc(Cl)cc2)c2ccc(OC)cc12
ED25 (Rattus norvegicus [1]): 38 µM/kg

COc1ccc2c(c1)c(CC(=O)O)c(C)n2C(=O)c1ccc(Cl)cc1 [INDOMETHACIN]
Change (Rattus norvegicus [25]): 25% | Change (Rattus norvegicus [2]): 33% | Change (Rattus norvegicus [4]): 56% | Change (Rattus norvegicus [26]): 74% | Change (Rattus norvegicus [27]): Active | ED25 (Rattus norvegicus [1]): 5 µM/kg | UD50 (Rattus norvegicus [8]): 10 µM/kg | Inhibition (Rattus norvegicus [9]): 57% | Inhibition (Rattus norvegicus [11]): 76% | Inhibition (Rattus norvegicus [28]): 75% | Inhibition (Rattus norvegicus [29]): 37% | Change (Rattus norvegicus [30]): Active | selectivity ratio [13]: 2

COc1ccc2c(c1)c(CC(=O)OC(COC(C)=O)COC(C)=O)c(C)n2C(=O)c1ccc(Cl)cc1
Change (Rattus norvegicus [14]): 25% | Change (Rattus norvegicus [15]): 28% | Change (Rattus norvegicus [16]): 60% | Change (Rattus norvegicus [17]): significant body weight | Change (Rattus norvegicus [18]): significant body weight | ED25 (Rattus norvegicus [1]): 14 µM/kg | Inhibition (Rattus norvegicus [19]): 50% | UD50 (Rattus norvegicus [31]): 67 µM/kg | Inhibition (Rattus norvegicus [20]): 43% | selectivity ratio [32]: 5 | Inhibition (Rattus norvegicus [21]): 79% | Change (Rattus norvegicus [22]): 55% | Inhibition (Rattus norvegicus [23]): 72%

COc1ccc2c(c1)c(CC(=O)OCC(COC(=O)Cc1c(C)n(C(=O)c3ccc(Cl)cc3)c3ccc(OC)cc13)OC(=O)Cc1c(C)n(C(=O)c3ccc(Cl)cc3)c3ccc(OC)cc13)c(C)n2C(=O)c1ccc(Cl)cc1
ED25 (Rattus norvegicus [33]): inactive

— ChEMBL document CHEMBL1121577, “Glycerides as prodrugs. 3. Synthesis and antiinflammatory activity of [1-(p-chlorobenzoyl)-5-methoxy-2-methylindole-3-acetyl]glycerides (indomethacin glycerides)” (J Med Chem, 1980)
